# Screening results (PubChem)
# Only some compounds are listed: those with a hit (about 2.3% of all), similar ones and a draw of the others.
# TRPC6 activator – activates the mouse TRPC6 cation channel; HEK293-TRPC6 membrane potential dye fluorescence; hits give high values; B-score at 10 µM; actives 0.13% (n = 310,000);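 active = B-score of the integrated fluorescence ratio above library mean plus 3 SD, and starting fluorescence ratio within library mean plus 5 SD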;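 note: higher score means more depolarization so channel activation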
# TRPC4 block – inhibitors of mouse TRPC4 channel | Q9QUQ5 | HEK293 TRPC4beta/mu-opioid, DAMGO-evoked Fluo4 calcium flux; hits give low values | B-score at 10 µM | actives 0.39% (n = 300,000) | AID 2247;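 active = B-score over 3 SD under the library average, no early fluorescence shift, positive overall ratio signal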
# Target sequence (Q9QUQ5 whole entry, looked up): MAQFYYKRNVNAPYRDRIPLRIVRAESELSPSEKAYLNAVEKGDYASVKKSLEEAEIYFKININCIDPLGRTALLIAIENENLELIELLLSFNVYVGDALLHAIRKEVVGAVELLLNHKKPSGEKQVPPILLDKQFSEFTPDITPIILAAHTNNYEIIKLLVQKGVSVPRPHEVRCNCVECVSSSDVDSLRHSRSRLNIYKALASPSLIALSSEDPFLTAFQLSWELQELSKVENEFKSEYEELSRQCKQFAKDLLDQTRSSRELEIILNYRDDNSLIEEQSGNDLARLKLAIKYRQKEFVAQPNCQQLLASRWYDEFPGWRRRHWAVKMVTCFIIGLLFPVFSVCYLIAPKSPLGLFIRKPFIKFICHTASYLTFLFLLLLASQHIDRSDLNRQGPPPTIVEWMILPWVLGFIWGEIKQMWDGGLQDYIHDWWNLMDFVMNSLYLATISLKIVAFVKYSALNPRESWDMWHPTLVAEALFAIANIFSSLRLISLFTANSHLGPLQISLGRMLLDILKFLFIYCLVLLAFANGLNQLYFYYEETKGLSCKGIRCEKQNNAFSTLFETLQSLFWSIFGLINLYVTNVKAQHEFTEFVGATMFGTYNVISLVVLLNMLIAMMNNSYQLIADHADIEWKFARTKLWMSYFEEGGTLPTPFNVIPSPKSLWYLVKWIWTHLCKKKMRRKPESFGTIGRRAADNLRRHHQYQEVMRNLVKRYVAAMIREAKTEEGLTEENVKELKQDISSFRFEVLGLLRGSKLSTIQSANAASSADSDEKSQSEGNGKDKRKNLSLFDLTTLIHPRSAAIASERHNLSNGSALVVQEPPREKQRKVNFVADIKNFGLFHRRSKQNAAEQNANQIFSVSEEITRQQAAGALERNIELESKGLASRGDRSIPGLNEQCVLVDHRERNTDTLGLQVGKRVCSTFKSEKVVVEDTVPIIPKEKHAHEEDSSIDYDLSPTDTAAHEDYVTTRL
#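 Assay system: HEK293 cells with stable TRPC4beta plus mu-opioid receptor expression; Probe or stimulus: DAMGO in two steps, submaximal then maximal; Dosing: single-point compound dosing; Measured by: Fluo4 calcium-dye fluorescence, kinetic read; Read-out basis: B score from integrated Fluo4 fluorescence ratio.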
# TRPC4 PAM – allosteric potentiators of mouse TRPC4 channel | HEK293 TRPC4beta/mu-opioid, DAMGO EC20, Fluo-4 Ca2+ flux; hits give high values | B-score at 10 µM | actives 0.42% (n = 310,000) | AID 2227;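 active = B-score of calcium response area above 5 SD of library B-scores, with initial fluorescence ratio within 5 SD of library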;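 note: B-score of integrated fluorescence ratio over time as area under calcium response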
# TRPC4 agonist – activators of mouse TRPC4 channel. HEK293 TRPC4beta/mu-opioid, Fluo4 calcium fluorescence; hits give high values. AID 2237. B-score at 10 µM. actives 0.49% (n = 310,000). Q9QUQ5;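 active = B-score above 5 SD of library B-scores, and initial fluorescence ratio not above library mean plus 5 SD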;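 note: positive B-score marks a calcium rise read as TRPC4 activation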
#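 Assay system – TRPC4beta and mu-opioid receptor HEK293 stable cells · Measured by – Fluo4 fluorescence, kinetic · Schedule – dye loading 45 min room temperature, 110 s kinetic read · Read-out – B-scored integrated calcium fluorescence ratio · Controls – buffer and maximal DAMGO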
# TRPC6 inhibitor – mouse TRPC6 channel inhibition; HEK293-TRPC6, membrane potential dye, ACh-evoked depolarization; hits give low values; B-score at 10 µM; actives 1.1% (n = 310,000);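 active = B-score under library mean minus 3 SD, initial fluorescence not abnormally high, positive integrated signal ratio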;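 note: B-score derived from integrated fluorescence ratio over the kinetic read; more negative B-score means stronger inhibition of depolarization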
# TRPC4 spec 2 – second selectivity test of TRPC6 inhibitors: effect on mouse TRPC4; shares compounds with TRPC6 inhibitor; HEK293 TRPC4/MOR, membrane potential dye fluorescence; channel activated by saturating DAMGO dose; inhibition, % at 10 µM; actives 42% (n = 920);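 active = compounds whose fluorescence signal differed from control wells by over 3 SD, either direction, in both duplicate plates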
# TRPC4 spec – mouse TRPC4 off-target activity of TRPC6 inhibitors | HEK293 TRPC4/mu-opioid, membrane potential fluorescence | activity change, negative = inhibition, % at 10 µM | AID 2777 | shares compounds with TRPC6 inhibitor | actives 61% (n = 920);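 active = rise or fall in signal beyond 3 SD of buffer-only wells in both replicate plates, either sign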;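 note: integrated kinetic ratio of fluorescence range over baseline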
# HEK293 MPD ctr 2-1 – second counter-screen for TRPC6 inhibitors: parental HEK293 cells. shares compounds with TRPC6 inhibitor. parental HEK293 membrane potential dye fluorescence; maximal acetylcholine challenge after compound addition. signal change vs control, % at 10 µM. actives 31% (n = 920). AID 2779;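 active = membrane potential signal moving either way by over 3 SD of the maximum-effect control, in both duplicate plates, meaning non-specific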
# HEK293 MPD ctr-1 – parental HEK293 nonspecific activity of TRPC6 inhibitors. shares compounds with TRPC6 inhibitor. parental HEK293 membrane potential dye fluorescence. membrane potential signal change, % at 10 µM. actives 60% (n = 920);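 active = membrane potential signal shifting up or down by more than 3 SD of buffer-only wells, on both duplicate plates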
# HEK293 MPD ctr-2 – checks TRPC6 modulator effects in parental HEK293 cells; shares compounds with TRPC6 inhibitor; membrane potential dye fluorescence; membrane potential signal change, % at 10 µM; actives 51% (n = 2,400);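 active = membrane potential signal moves up or down beyond 5 SD from buffer-only wells, on both duplicate plates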
# HEK293 MPD ctr 2-2 – second counter-screen for TRPC6 modulators: effect in parental HEK293 cells. shares compounds with TRPC6 inhibitor. membrane potential dye fluorescence; after compound, maximal acetylcholine stimulation. inhibition, % at 10 µM. actives 14% (n = 2,400);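 active = membrane potential signal drops by more than 5 SD from the mean control signal, in both duplicate plates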;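 note: plate controls were acetylcholine ECmax control wells for no effect and buffer only wells for full effect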
# TRPC4 ctr mod – selectivity of TRPC6 modulators against mouse TRPC4 | percent change from control (negative = decrease, positive = increase), % at 10 µM | shares compounds with TRPC6 inhibitor | HEK293 TRPC4/mu-opioid, membrane potential fluorescence | actives 69% (n = 2,400);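 active = membrane potential signal moved up or down beyond 5 SD of buffer control wells, in both duplicate plates, actives on both sides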;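 note: plate controls were assay buffer wells for no effect and DAMGO maximal-effect wells for full effect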
# TRPC4 ctr inh 2 – second selectivity test of TRPC6 modulators against mouse TRPC4; HEK293 TRPC4/mu-opioid, membrane potential dye fluorescence; stimulated with maximal-effect DAMGO; shares compounds with TRPC6 inhibitor; actives 55% (n = 2,400); AID 488928; inhibition, % at 10 µM;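 active = drop in membrane potential signal beyond 5 SD of the control wells in both duplicate plates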;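 note: TRPC4 counter screen for TRPC6 hits run under conditions tuned for TRPC6 not TRPC4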
# TRPC6 inh conf – confirmation of mouse TRPC6 inhibitors. shares compounds with TRPC6 inhibitor. HEK293-TRPC6, membrane potential dye, ACh-evoked depolarization. actives 43% (n = 3,300). inhibition, % at 10 µM. AID 488960;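 active = fluorescence ratio falls more than 5 SD below the full-stimulation control mean, in both duplicate runs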;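 note: integrated fluorescence ratio of peak minus minimum over baseline after agonist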
# TRPC6 act conf – confirmation of mouse TRPC6 activators | shares compounds with TRPC6 inhibitor | HEK293-TRPC6 membrane potential dye fluorescence, FDSS | activation, % at 10 µM | actives 11% (n = 2,800) | AID 488961;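 active = ratio signal rise beyond 5 SD above unstimulated control wells' mean, seen in both duplicate runs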;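 note: plate controls were buffer EC0 wells for no effect and acetylcholine ECmax response for full effect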
# An asterisk follows results filed as active; i = inactive.
SMILES,TRPC6 activator,TRPC4 block,TRPC4 PAM,TRPC4 agonist,TRPC6 inhibitor,others
Cc1c(C=O)c2ccccc2n1Cc1cccc(F)c1,i,i,i,i,i,
Fc1ccc(C[n+]2c(-c3ccccc3)cc(-c3ccccc3)cc2-c2ccccc2)cc1,i,i,i,i,-6.9*,TRPC4 spec 2=75%*;TRPC4 spec=4.2%*;HEK293 MPD ctr 2-1=232%*;HEK293 MPD ctr-1=3.5%*;TRPC6 inh conf=56%*;TRPC6 act conf=i
CN(C)c1cc(N)c2c(n1)CCC2 (tested in a mixture with another compound),i,i,i,i,-6.4*,HEK293 MPD ctr-2=-271%*;HEK293 MPD ctr 2-2=i;TRPC4 ctr mod=-40%*;TRPC4 ctr inh 2=40%*;TRPC6 inh conf=i;TRPC6 act conf=i
CC(=O)c1ccc(OCC(=O)N2CCCC(N(C)Cc3ccccc3)C2)cc1 (centres undefined),i,i,i,i,i,
Cc1ccc(-c2cc(-c3ccccc3)cc(-c3ccccc3)[n+]2-c2ccccc2)cc1,i,i,33*,i,-9.6*,TRPC4 spec 2=54%*;TRPC4 spec=14%*;HEK293 MPD ctr 2-1=i;HEK293 MPD ctr-1=8.2%*;TRPC6 inh conf=96%*;TRPC6 act conf=i
CCN(CC)P(=O)(c1n(CC)cc[n+]1CC)N(CC)CC,i,i,i,i,i,
CN1CCN(Cc2cc(=O)n3ccsc3n2)CC1,i,i,27*,i,i,
Cc1ccc(C(=O)NC2CC3CCC(C2)N3)cc1 (centres undefined),i,-5*,i,i,i,
CN1CCN(c2ccc([N+](=O)[O-])c(N/N=C3\CN4CCC3CC4)c2)CC1,i,i,i,i,-12*,HEK293 MPD ctr-2=-230%*;HEK293 MPD ctr 2-2=70%*;TRPC4 ctr mod=-48%*;TRPC4 ctr inh 2=82%*;TRPC6 inh conf=76%*;TRPC6 act conf=i
CCCCn1c(NS(=O)(=O)c2ccccc2)c(C(=O)OCC)c2nc3ccccc3nc21,i,i,i,i,i,
OCC[n+]1c2ccccc2nc2ccc(N3CCOCC3)cc21,i,i,i,i,-10*,HEK293 MPD ctr-2=-274%*;HEK293 MPD ctr 2-2=104%*;TRPC4 ctr mod=-47%*;TRPC4 ctr inh 2=72%*;TRPC6 inh conf=82%*;TRPC6 act conf=i
CCCCCSc1cc(OC)c(CCN)cc1OC,i,i,i,i,-6.5*,HEK293 MPD ctr-2=i;HEK293 MPD ctr 2-2=i;TRPC4 ctr mod=i;TRPC4 ctr inh 2=59%*;TRPC6 inh conf=40%*;TRPC6 act conf=i
Cc1ccccc1-n1c(C)nc2ccsc2c1=O,i,i,i,i,i,
Cc1ccc(C)c(NC(=S)NCCc2cnc[nH]2)c1,i,i,i,142*,i,
CCCc1nc2ccccc2c(=O)n1-c1ccc(OC)cc1,i,i,i,i,i,
Oc1ccccc1-[n+]1c(-c2ccccc2)cc(-c2ccccc2)cc1-c1ccccc1,i,i,i,i,i,
CC(C)(C)n1cc(C(=O)c2ccccc2)cc1-c1ccccc1,i,i,i,i,i,
COc1cc2c(cc1OC)-c1c3c(cc4c1[C@@H](C2)N(C)CC4)OCO3,i,i,i,i,-8*,HEK293 MPD ctr-2=-194%*;HEK293 MPD ctr 2-2=76%*;TRPC4 ctr mod=-35%*;TRPC4 ctr inh 2=52%*;TRPC6 inh conf=56%*;TRPC6 act conf=i
CC(Cc1ccccc1Sc1ccccc1O)N(C)C (centres undefined),i,-7*,i,i,-9.4*,TRPC4 spec 2=37%*;TRPC4 spec=55%*;HEK293 MPD ctr 2-1=i;HEK293 MPD ctr-1=12%*;TRPC6 inh conf=i
CCNCCNc1ccc([N+](=O)[O-])c2cccnc12,i,i,18*,i,-5.9*,HEK293 MPD ctr-2=-288%*;HEK293 MPD ctr 2-2=i;TRPC4 ctr mod=-40%*;TRPC4 ctr inh 2=54%*;TRPC6 inh conf=72%*;TRPC6 act conf=i
CN1C[C@H](CO)C[C@@H]2c3cccc4[nH]cc(c34)C[C@H]21,i,i,i,i,i,
COc1ccc(CCNCc2sccc2C)cc1,i,i,i,i,i,
CCOC(=O)c1c(N)n(CCN2CCCCC2)c2nc3ccccc3nc12,i,i,i,i,-5.9*,HEK293 MPD ctr-2=-135%*;HEK293 MPD ctr 2-2=i;TRPC4 ctr mod=-28%*;TRPC4 ctr inh 2=56%*;TRPC6 inh conf=56%*;TRPC6 act conf=i
CN1CCN(Cc2ccc(N)cc2)CC1,i,i,i,i,i,
CCC[N+]12CCC(CC1)C(=C(c1ccccc1)c1ccccc1)C2,i,i,i,i,-5.8*,HEK293 MPD ctr-2=i;HEK293 MPD ctr 2-2=i;TRPC4 ctr mod=14%*;TRPC4 ctr inh 2=i;TRPC6 inh conf=64%*
SMILES,TRPC6 activator,TRPC4 block,TRPC4 PAM,TRPC4 agonist,TRPC6 inhibitor,others
CN1CCC(N(C)c2nc(-c3ccc([N+](=O)[O-])cc3)nc3ccccc23)CC1,i,i,i,i,-11*,HEK293 MPD ctr-2=-296%*;HEK293 MPD ctr 2-2=69%*;TRPC4 ctr mod=-56%*;TRPC4 ctr inh 2=57%*;TRPC6 inh conf=68%*;TRPC6 act conf=i
COc1ccc(-c2cc(=Nc3ccccc3)c3cc(C)ccc3o2)cc1,i,i,i,i,-7.7*,TRPC4 spec 2=i;TRPC4 spec=-18%*;HEK293 MPD ctr 2-1=i;HEK293 MPD ctr-1=-198%*;TRPC6 inh conf=i;TRPC6 act conf=i
NCCc1c[nH]c2ccc(F)cc12,i,i,i,i,i,
Cc1cccc(CCNCc2cc3cc(C)cc(C)c3[nH]c2=O)c1,i,i,i,i,-5.9*,HEK293 MPD ctr-2=i;HEK293 MPD ctr 2-2=65%*;TRPC4 ctr mod=-18%*;TRPC4 ctr inh 2=94%*;TRPC6 inh conf=82%*;TRPC6 act conf=i
CCOC(=O)C1CCN(C=C2C(=O)N(C)C(=S)N(C)C2=O)CC1,i,i,i,i,-9.7*,TRPC4 spec 2=i;TRPC4 spec=i;HEK293 MPD ctr 2-1=i;HEK293 MPD ctr-1=i;TRPC6 inh conf=i;TRPC6 act conf=i
CC1=C(C(=O)OC(C)C)[C@]2(C(=O)N(CC(N)=O)c3ccccc32)C(C#N)=C(N)O1,i,i,i,i,i,
